In ChEMBL document CHEMBL5705905, “Pharmacological targeting of kinases MST1 and MST2 augments tissue repair and regeneration” (Sci Transl Med, 2016):
Calls of active or inactive are those of the source. No cut-off for these calls is given here.

Experiments:
[1] = biological target: Mitogen-activated protein kinase kinase kinase kinase 4 (Homo sapiens) (UniProt O95819); assay: Inhibition of MAP4K4 (unknown origin) assessed as remaining activity at 1 uM by Kinome scan method relative to control
[2] = biological target: Serine/threonine-protein kinase Nek2 (Homo sapiens) (UniProt P51955); assay: Inhibition of NEK2 (unknown origin) assessed as remaining activity at 1 uM by Kinome scan method relative to control
[3] = biological target: Inhibitor of nuclear factor kappa-B kinase subunit beta (Homo sapiens) (UniProt O14920); assay: Inhibition of IKK-beta (unknown origin) assessed as remaining activity at 1 uM by Kinome scan method relative to control
Aurora kinase B = Aurora kinase B (Homo sapiens, UniProt Q96GD4); assay: Inhibition of AURKB (unknown origin) in presence of ATP by enzymatic assay
Sequence of Aurora kinase B (Q96GD4 whole entry): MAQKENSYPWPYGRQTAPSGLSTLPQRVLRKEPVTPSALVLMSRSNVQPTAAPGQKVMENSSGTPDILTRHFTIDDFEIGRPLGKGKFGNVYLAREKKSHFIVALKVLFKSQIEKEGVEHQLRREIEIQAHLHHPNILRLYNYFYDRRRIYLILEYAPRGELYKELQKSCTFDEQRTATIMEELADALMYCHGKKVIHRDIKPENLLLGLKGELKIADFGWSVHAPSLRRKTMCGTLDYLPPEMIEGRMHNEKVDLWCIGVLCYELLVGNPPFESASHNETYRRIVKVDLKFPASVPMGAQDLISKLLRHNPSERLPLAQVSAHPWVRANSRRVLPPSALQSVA

[4] = biological target: Serine/threonine-protein kinase TAO1 (Homo sapiens, UniProt Q7L7X3); assay: Binding affinity to TAOK1 (unknown origin) assessed as dissociation constant
Sequence of Serine/threonine-protein kinase TAO1 (Q7L7X3 whole entry): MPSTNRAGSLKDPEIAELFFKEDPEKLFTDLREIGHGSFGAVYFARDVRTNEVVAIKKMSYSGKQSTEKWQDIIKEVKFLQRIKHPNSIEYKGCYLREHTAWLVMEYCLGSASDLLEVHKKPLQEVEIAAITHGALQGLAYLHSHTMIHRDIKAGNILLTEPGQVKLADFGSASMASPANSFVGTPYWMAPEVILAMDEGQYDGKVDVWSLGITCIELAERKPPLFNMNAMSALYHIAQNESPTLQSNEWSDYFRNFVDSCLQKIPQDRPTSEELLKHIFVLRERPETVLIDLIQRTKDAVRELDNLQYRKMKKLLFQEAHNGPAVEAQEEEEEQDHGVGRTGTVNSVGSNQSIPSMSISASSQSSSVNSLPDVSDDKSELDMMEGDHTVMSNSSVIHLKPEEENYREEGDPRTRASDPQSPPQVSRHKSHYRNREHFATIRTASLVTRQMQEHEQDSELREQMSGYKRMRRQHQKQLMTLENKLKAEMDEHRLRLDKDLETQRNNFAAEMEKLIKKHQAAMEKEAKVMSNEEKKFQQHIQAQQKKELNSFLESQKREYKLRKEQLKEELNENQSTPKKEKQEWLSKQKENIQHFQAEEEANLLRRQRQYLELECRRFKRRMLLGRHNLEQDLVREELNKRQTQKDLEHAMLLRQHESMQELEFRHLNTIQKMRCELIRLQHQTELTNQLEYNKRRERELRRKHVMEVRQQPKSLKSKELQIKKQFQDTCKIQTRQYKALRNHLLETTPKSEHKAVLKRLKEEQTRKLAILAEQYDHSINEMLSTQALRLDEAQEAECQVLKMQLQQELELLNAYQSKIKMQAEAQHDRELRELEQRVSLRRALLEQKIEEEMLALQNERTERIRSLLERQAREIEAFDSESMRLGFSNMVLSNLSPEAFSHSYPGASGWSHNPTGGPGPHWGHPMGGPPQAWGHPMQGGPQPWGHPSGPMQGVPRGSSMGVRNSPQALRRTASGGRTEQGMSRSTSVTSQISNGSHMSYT

[5] = biological target: T1, Serine/threonine-protein kinase 4 (Homo sapiens, UniProt Q13043)
T1 sequence (Q13043 whole entry): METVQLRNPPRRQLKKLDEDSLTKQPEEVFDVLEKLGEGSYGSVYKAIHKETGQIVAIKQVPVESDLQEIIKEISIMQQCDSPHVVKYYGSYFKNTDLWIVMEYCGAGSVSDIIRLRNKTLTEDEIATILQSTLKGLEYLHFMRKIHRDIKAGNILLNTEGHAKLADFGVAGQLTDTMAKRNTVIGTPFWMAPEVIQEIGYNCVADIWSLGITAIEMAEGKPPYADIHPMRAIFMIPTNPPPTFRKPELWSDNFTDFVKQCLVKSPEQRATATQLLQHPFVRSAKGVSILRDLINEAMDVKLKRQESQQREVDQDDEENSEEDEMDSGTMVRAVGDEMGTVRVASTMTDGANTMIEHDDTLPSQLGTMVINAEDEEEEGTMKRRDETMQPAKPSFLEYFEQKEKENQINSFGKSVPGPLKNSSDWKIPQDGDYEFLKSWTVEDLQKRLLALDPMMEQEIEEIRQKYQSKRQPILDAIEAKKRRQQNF

[6] = biological target: Serine/threonine-protein kinase MAK (Homo sapiens) (UniProt P20794); assay: Inhibition of MAK (unknown origin) assessed as remaining activity at 1 uM by Kinome scan method relative to control
[7] = biological target: Serine/threonine-protein kinase TAO2 (Homo sapiens, UniProt Q9UL54); assay: Binding affinity to TAOK2 (unknown origin) assessed as dissociation constant
[8] = biological target: Casein kinase I isoform delta (Homo sapiens) (UniProt P48730); assay: Inhibition of CSNK1D (unknown origin) assessed as remaining activity at 1 uM by Kinome scan method relative to control
In short: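 Active-site-dependent competition-binding profiling (KINOMEscan) at 1 μM against a 468-kinase panel; compound supplied from a 10 mM DMSO stock. Read-out is ctrl% = (test signal − positive control signal)/(negative control signal − positive control signal) × 100. DMSO is the negative control (100%) and a control compound the positive control (0%). Lower ctrl% means tighter binding.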

[9] = biological target: Aurora kinase C (Homo sapiens) (UniProt Q9UQB9); assay: Inhibition of AURKC (unknown origin) assessed as remaining activity at 1 uM by Kinome scan method relative to control
Sequence of Aurora kinase C (Homo sapiens) (Q9UQB9 whole entry): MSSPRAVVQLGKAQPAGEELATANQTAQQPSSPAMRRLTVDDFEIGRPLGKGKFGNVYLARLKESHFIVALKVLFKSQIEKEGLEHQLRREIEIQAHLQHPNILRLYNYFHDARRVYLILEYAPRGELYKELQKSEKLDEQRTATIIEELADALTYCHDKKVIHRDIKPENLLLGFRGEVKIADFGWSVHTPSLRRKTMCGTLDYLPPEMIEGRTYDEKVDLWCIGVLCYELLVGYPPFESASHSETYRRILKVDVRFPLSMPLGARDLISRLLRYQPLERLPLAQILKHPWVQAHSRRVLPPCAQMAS
In short: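 KINOMEscan active-site-dependent competition-binding panel of 468 kinases, compound at 1 μM from a DMSO stock. Result reported as ctrl% = (test signal − positive control signal)/(negative control signal − positive control signal) × 100. The negative control is DMSO (100%) and the positive control is a control compound (0%). Lower ctrl% means tighter binding.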

[10] = test system: Hepatocyte growth factor receptor (Homo sapiens), P08581 [Y1235D]; assay: Inhibition of MET Y1235D mutant (unknown origin) assessed as remaining activity at 1 uM by Kinome scan method relative to control
[11] = test system: Phosphatidylinositol 4,5-bisphosphate 3-kinase catalytic subunit alpha isoform (Homo sapiens), P42336 [I800L]; assay: Inhibition of PIK3CA I800L mutant (unknown origin) assessed as remaining activity at 1 uM by Kinome scan method relative to control
Sequence of Phosphatidylinositol 4,5-bisphosphate 3-kinase catalytic subunit alpha isoform (Homo sapiens), P42336 [I800L] (P42336 whole entry I800L, canonical isoform): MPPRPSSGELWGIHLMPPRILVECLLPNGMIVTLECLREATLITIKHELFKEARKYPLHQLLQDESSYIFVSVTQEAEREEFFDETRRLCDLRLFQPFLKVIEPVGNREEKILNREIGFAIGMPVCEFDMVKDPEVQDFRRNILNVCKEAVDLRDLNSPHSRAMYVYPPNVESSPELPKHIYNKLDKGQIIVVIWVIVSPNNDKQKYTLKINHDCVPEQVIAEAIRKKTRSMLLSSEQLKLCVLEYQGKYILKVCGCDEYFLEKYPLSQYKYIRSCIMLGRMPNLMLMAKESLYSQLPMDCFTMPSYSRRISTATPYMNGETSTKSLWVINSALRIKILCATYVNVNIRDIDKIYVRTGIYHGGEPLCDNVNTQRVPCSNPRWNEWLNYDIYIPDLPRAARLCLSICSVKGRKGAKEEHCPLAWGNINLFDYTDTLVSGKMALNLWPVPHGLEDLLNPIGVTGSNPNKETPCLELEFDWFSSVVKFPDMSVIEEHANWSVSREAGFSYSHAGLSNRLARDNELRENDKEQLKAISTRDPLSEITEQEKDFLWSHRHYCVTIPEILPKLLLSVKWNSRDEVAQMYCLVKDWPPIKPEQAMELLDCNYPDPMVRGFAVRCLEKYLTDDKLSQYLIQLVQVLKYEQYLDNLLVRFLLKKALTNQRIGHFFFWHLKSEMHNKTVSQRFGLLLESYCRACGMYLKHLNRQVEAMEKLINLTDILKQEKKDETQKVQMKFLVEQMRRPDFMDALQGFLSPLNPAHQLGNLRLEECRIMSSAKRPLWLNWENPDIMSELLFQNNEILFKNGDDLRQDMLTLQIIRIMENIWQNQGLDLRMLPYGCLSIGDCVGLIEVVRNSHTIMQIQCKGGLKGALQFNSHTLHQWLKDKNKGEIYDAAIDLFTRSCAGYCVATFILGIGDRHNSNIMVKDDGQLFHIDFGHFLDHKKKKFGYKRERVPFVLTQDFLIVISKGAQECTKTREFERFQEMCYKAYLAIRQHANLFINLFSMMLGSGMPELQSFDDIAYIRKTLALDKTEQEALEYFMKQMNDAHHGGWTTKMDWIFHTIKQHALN

[12] = biological target: TGF-beta receptor type-1 (Homo sapiens) (UniProt P36897); assay: Inhibition of TGFBR1 (unknown origin) assessed as remaining activity at 1 uM by Kinome scan method relative to control
Sequence of TGF-beta receptor type-1 (Homo sapiens) (P36897 whole entry): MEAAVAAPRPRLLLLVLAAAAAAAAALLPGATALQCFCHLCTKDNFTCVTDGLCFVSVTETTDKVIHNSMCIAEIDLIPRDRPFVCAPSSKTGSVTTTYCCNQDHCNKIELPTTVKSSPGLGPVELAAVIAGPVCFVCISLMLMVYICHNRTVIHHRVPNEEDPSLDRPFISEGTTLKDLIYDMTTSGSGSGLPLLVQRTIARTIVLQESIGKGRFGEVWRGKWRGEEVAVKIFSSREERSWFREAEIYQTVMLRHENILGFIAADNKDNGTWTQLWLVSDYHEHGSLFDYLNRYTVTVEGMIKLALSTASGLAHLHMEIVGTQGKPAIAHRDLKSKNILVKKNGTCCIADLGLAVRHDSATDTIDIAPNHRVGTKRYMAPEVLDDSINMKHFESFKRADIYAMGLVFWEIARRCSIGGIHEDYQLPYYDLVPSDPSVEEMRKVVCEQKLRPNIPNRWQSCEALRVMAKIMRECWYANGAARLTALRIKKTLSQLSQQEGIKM

[13] = biological target: 5'-AMP-activated protein kinase catalytic subunit alpha-2 (Homo sapiens) (UniProt P54646); assay: Inhibition of AMPK-alpha2 (unknown origin) assessed as remaining activity at 1 uM by Kinome scan method relative to control
In short: (§1)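 Active-site-dependent competition-binding (KINOMEscan) panel of 468 kinases, test compound at 1 μM (from a 10 mM DMSO stock). Read-out is ctrl% = (test signal − positive control signal)/(negative control signal − positive control signal) × 100. DMSO is the negative control (100%) and a control compound is the positive control (0%). Lower ctrl% means tighter binding.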

[14] = biological target: Ribosomal protein S6 kinase alpha-3 (Homo sapiens) (UniProt P51812); assay: Inhibition of C-terminal kinase domain RSK2 (unknown origin) assessed as remaining activity at 1 uM by Kinome scan method relative to control; in short: as §1
Mus musculus = assay: Anti-colitis activity against DSS-induced mouse assessed as high BrdU incorporation at 1 mg/kg, ip administrated daily for 8 days by IHC staining; type: functional, organism-based; details: Colon, time 8.0 day
In short: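 Wild-type mice received oral DSS for 7 days with vehicle or 1 mg/kg daily. Colon sections were stained by IHC for YAP, BrdU and Ki67, and positive cells were quantified per animal. Means ± SD, n = 10, Student's t test.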

[15] = biological target: Phosphatidylinositol 5-phosphate 4-kinase type-2 gamma (Homo sapiens, UniProt Q8TBX8); assay: Binding affinity to PIP5K2C (unknown origin) assessed as dissociation constant
[16] = biological target: Ribosomal protein S6 kinase alpha-2 (Homo sapiens) (UniProt Q15349); assay: Inhibition of N-terminal kinase domain RSK3 (unknown origin) assessed as remaining activity at 1 uM by Kinome scan method relative to control
Sequence of Ribosomal protein S6 kinase alpha-2 (Homo sapiens) (Q15349 whole entry, the tested form may be a part): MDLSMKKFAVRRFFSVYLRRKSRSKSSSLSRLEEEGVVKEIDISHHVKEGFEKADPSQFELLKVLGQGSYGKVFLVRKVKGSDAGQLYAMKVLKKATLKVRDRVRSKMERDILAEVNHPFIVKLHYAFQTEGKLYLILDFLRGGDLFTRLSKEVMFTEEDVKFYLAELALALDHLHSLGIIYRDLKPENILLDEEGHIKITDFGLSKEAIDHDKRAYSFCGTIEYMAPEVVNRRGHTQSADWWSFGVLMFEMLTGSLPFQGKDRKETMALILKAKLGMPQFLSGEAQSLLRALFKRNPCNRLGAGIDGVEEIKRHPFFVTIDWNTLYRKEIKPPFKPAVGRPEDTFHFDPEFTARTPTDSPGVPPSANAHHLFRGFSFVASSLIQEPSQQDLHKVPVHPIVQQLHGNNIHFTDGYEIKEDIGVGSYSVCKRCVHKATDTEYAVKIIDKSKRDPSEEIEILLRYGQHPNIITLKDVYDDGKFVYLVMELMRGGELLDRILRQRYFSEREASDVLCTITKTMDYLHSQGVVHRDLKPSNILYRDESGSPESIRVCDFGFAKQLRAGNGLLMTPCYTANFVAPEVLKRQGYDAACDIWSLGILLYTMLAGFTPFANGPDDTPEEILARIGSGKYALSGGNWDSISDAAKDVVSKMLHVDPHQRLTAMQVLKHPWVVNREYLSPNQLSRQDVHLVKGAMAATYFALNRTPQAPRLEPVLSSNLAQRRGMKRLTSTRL

[17] = biological target: Serine/threonine-protein kinase PLK2 (Homo sapiens) (UniProt Q9NYY3); assay: Inhibition of PLK2 (unknown origin) assessed as remaining activity at 1 uM by Kinome scan method relative to control
[18] = biological target: Mitogen-activated protein kinase kinase kinase 9 (Homo sapiens) (UniProt P80192); assay: Inhibition of MLK1 (unknown origin) assessed as remaining activity at 1 uM by Kinome scan method relative to control
Sequence of Mitogen-activated protein kinase kinase kinase 9 (Homo sapiens) (P80192 whole entry, looked up): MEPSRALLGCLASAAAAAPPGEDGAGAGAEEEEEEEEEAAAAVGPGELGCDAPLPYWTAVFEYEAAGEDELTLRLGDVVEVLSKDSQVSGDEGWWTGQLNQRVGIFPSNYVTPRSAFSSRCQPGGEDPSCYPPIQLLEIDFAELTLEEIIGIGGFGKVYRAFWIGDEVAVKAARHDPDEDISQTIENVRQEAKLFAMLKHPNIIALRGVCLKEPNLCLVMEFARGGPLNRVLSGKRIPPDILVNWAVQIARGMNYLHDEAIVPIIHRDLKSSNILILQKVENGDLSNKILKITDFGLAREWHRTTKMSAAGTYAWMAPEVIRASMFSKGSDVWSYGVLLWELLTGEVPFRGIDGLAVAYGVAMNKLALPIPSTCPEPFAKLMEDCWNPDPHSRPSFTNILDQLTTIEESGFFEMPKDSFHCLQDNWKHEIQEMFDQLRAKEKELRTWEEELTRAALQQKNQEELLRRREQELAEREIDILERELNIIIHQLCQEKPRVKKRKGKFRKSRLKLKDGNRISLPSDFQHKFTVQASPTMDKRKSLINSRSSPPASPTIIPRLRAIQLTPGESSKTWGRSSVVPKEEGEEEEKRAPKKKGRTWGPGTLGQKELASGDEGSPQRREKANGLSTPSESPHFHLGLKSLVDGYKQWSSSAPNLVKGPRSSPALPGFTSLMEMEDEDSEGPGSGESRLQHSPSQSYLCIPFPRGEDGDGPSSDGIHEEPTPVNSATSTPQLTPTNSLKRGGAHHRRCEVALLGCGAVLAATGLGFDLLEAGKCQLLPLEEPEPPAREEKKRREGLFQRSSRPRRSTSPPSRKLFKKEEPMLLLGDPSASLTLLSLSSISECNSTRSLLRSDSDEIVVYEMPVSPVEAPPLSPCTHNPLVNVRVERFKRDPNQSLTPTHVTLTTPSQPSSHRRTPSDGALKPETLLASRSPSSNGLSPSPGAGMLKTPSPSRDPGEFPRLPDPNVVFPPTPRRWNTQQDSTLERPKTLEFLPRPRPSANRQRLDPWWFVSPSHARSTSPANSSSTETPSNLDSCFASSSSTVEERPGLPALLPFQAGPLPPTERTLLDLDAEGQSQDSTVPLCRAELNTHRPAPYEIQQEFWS

[19] = biological target: Serine/threonine-protein kinase ULK2 (Homo sapiens) (UniProt Q8IYT8); assay: Inhibition of ULK2 (unknown origin) assessed as remaining activity at 1 uM by Kinome scan method relative to control
[20] = biological target: Ribosomal protein S6 kinase beta-1 (Homo sapiens) (UniProt P23443); assay: Inhibition of S6K1 (unknown origin) assessed as remaining activity at 1 uM by Kinome scan method relative to control
[21] = test system: Epidermal growth factor receptor (Homo sapiens), P00533 [G719C]; assay: Inhibition of EGFR G719C mutant (unknown origin) assessed as remaining activity at 1 uM by Kinome scan method relative to control

Question: With `CN1C(=O)c2sccc2N(C)c2nc(Nc3ccc(S(N)(=O)=O)cc3)ncc21` as the compound, how does the Activity [1] read?
Answer: 100%

Question: And the Activity [2]?
Answer: 59%

Question: What about the Activity [3] of the same compound?
Answer: 100%

Question: And the IC50 (Aurora kinase B)?
Answer: 19.1 nM

Question: What about the Kd [4] of the same compound?
Answer: 180 nM

Question: And the IC50 [5]?
Answer: 70.7 nM

Question: And the Activity [6]?
Answer: 100%

Question: And the Kd [7]?
Answer: 100 nM

Question: What about the Activity [8] of the same compound?
Answer: 90%

Question: And the Activity [9]?
Answer: 95%

Question: What about the Activity [10] of the same compound?
Answer: 83%

Question: What about the Activity [11] of the same compound?
Answer: 23%

Question: And the Activity [12]?
Answer: 92%

Question: What about the Activity [13] of the same compound?
Answer: 100%

Question: What about the Activity [14] of the same compound?
Answer: 66%

Question: And the Activity (Mus musculus)?
Answer: Active

Question: And the Kd [15]?
Answer: 34 nM

Question: What about the Activity [16] of the same compound?
Answer: 97%

Question: And the Activity [17]?
Answer: 42%

Question: And the Activity [18]?
Answer: 100%

Question: What about the Activity [19] of the same compound?
Answer: 4.8%

Question: What about the Activity [20] of the same compound?
Answer: 100%

Question: And the Activity [21]?
Answer: 78%
